Assay results from ChEMBL document CHEMBL4622925, “N1-Substituted benzimidazole scaffold for farnesoid X receptor (FXR) agonists accompanying prominent selectivity against vitamin D receptor (VDR)” (Bioorg Med Chem, 2020).

Columns and labels:
[1] = tested on: Huh-7; assay: Cytotoxicity against human HuH7 cells assessed as cell viability by MTT assay; type: cell-based
[2] = tested on: HEK-293T; assay: Cytotoxicity against human HEK293T cells assessed as cell viability by MTT assay; type: cell-based
[3] = target: T1, Vitamin D3 receptor (Homo sapiens, UniProt P11473); assay: Antagonist activity at human VDR transfected in HEK293T cells measured after 24 hrs by luciferase reporter gene assay; type: cell-based, HEK-293T
T1 sequence (P11473 whole entry): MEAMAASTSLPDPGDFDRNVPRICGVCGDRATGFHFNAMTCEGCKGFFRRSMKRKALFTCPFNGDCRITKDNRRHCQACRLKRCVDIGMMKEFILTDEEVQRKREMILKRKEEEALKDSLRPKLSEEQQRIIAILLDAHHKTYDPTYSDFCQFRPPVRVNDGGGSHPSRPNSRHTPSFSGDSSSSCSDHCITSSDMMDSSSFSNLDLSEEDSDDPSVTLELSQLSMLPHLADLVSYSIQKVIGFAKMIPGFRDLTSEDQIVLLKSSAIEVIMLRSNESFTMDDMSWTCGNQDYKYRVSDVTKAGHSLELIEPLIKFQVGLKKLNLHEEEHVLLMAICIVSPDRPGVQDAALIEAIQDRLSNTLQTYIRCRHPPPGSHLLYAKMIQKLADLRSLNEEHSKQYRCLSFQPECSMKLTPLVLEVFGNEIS

[4] = target: T2, Bile acid receptor (Homo sapiens, UniProt Q96RI1); assay: Agonist activity at GST-fused FXR-LBD (unknown origin) incubated with Fluorecein-SRC2-2 coactivator peptide as substrate by TR-FRET assay
T2 sequence (Q96RI1 whole entry): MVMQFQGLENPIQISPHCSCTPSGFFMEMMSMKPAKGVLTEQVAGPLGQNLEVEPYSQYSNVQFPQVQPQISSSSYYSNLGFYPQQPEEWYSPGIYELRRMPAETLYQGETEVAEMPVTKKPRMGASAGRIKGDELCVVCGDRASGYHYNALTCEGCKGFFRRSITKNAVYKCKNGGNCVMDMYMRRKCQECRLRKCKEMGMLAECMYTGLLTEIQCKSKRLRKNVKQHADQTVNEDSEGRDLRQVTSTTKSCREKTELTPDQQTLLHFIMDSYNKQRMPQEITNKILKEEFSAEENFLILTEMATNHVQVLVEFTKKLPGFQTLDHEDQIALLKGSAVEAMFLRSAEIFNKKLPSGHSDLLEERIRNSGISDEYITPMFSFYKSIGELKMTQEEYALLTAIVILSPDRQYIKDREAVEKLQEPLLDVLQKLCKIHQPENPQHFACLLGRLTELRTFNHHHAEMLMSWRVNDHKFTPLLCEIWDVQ

[5] = target: T2, Bile acid receptor; assay: Agonist activity at human FXR expressed in human HuH7 cells by luciferase reporter gene assay; type: cell-based, Huh-7
[6] = Cytotoxicity against mouse ST-2 cells assessed as cell viability upto 5 uM incubated for 12 days by WST-8 assay; type: cell-based; settings: 288 h
In short: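 ST-2 mesenchymal stem cells kept 12 days in RPMI-1640 medium containing compound at 0–10 μM. Viability read by WST-8 assay and expressed relative to untreated (0 μM) cells set as 100%. Means ± S.D., n=5.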

| SMILES | Activity [1] | Activity [2] | IC50 [3] | EC50 [4] | EC50 [5] | Activity [6] |
| --- | --- | --- | --- | --- | --- | --- |
| CC(C)c1onc(-c2c(Cl)cccc2Cl)c1COc1ccc(-c2nc3ccc(C(=O)O)cc3n2C2CC2)cc1 | Toxic | Toxic |  |  |  |  |
| CC(C)c1onc(-c2c(Cl)cccc2Cl)c1COc1ccc(-c2nc3ccc(C(=O)O)cc3n2C2CCCCCC2)cc1 | Toxic | Toxic |  |  |  |  |
| CC(C)c1onc(-c2c(Cl)cccc2Cl)c1COc1ccc(-c2nc3ccc(C(=O)O)cc3n2C)cc1 | Toxic | Toxic |  |  |  |  |
| CC(=O)C1CCC(Cn2c(-c3ccc(OCc4c(-c5c(Cl)cccc5Cl)noc4C(C)C)cc3)nc3ccc(C(=O)O)cc32)CC1 (stereo not drawn) | Toxic | Toxic | > 10000 nM |  |  |  |
| CCC(CC)n1c(-c2ccc(OCc3c(-c4c(Cl)cccc4Cl)noc3C(C)C)cc2Cl)nc2ccc(C(=O)O)cc21 | Toxic | Toxic |  | 21.6 nM | 1.6 nM |  |
| CC(C)c1onc(-c2c(Cl)cccc2Cl)c1COc1ccc(-c2nc3cc(C(=O)O)ccc3n2C)cc1 | Toxic | Toxic |  |  |  |  |
| CCC(CC)n1c(-c2ccc(OCc3c(-c4c(Cl)cccc4Cl)noc3C(C)C)cc2F)nc2ccc(C(=O)O)cc21 | Toxic | Toxic | > 10000 nM |  |  |  |
| CC(C)c1onc(-c2c(Cl)cccc2Cl)c1COc1ccc(-c2nc3ccc(C(=O)O)cc3n2CC2CCCCC2)cc1 | Toxic | Toxic |  |  |  | Non-Toxic |
| CC(C)c1onc(-c2c(Cl)cccc2Cl)c1COc1ccc(-c2nc3ccc(C(=O)O)cc3n2C2CCCC2)cc1 | Toxic | Toxic |  |  |  |  |
| CC(C)c1onc(-c2c(Cl)cccc2Cl)c1COc1ccc(-c2nc3ccc(C(=O)O)cc3n2CC(C)(C)C)cc1 | Toxic | Toxic |  | 24.8 nM | 13 nM |  |
| CC(C)c1onc(-c2c(Cl)cccc2Cl)c1COc1ccc(-c2nc3ccc(C(=O)O)cc3n2C(C)C)cc1 | Toxic | Toxic |  |  |  |  |
| CC(C)Cn1c(-c2ccc(OCc3c(-c4c(Cl)cccc4Cl)noc3C(C)C)cc2)nc2ccc(C(=O)O)cc21 | Toxic | Toxic |  |  |  |  |
| CC(C)c1onc(-c2c(Cl)cccc2Cl)c1COc1ccc(-c2nc3ccc(C(=O)O)cc3n2CC2CCCCC2)c(F)c1 | Toxic | Toxic |  |  |  |  |
| CC(=O)N1CCC(n2c(-c3ccc(OCc4c(-c5c(Cl)cccc5Cl)noc4C(C)C)cc3)nc3ccc(C(=O)O)cc32)CC1 | Toxic | Toxic | > 10000 nM |  |  |  |
| CCCC(CCC)n1c(-c2ccc(OCc3c(-c4c(Cl)cccc4Cl)noc3C(C)C)cc2)nc2ccc(C(=O)O)cc21 | Toxic | Toxic | > 10000 nM |  |  |  |
| CC(C)c1onc(-c2c(Cl)cccc2Cl)c1COc1ccc(/C=C/c2cccc(C(=O)O)c2)c(Cl)c1 |  |  | > 10000 nM |  |  |  |
| CC(C)c1onc(-c2c(Cl)cccc2Cl)c1COc1ccc(-c2nc3ccc(C(=O)O)cc3n2CC2CC2)cc1 | Toxic | Toxic |  |  |  |  |
| CCC(CC)n1c(-c2ccc(OCc3c(-c4c(Cl)cccc4Cl)noc3C(C)C)cc2)nc2ccc(C(=O)O)cc21 | Toxic | Toxic |  |  |  | Non-Toxic |
| CC(C)c1onc(-c2c(Cl)cccc2Cl)c1COc1ccc(-c2nc3ccc(C(=O)O)cc3n2C)cc1Cl | Toxic | Toxic |  |  |  |  |
| CC(C)c1onc(-c2c(Cl)cccc2Cl)c1COc1ccc(-c2nc3ccc(C(=O)O)cc3n2CC2CCCCC2)c(Cl)c1 | Toxic | Toxic |  |  |  |  |
| CC(C)c1onc(-c2c(Cl)cccc2Cl)c1COc1ccc(-c2nc3ccc(C(=O)O)cc3n2Cc2ccc(F)cc2)cc1 | Toxic | Toxic |  |  |  |  |
| CCCn1c(-c2ccc(OCc3c(-c4c(Cl)cccc4Cl)noc3C(C)C)cc2)nc2ccc(C(=O)O)cc21 | Toxic | Toxic |  |  |  |  |
| CC(C)c1onc(-c2c(Cl)cccc2Cl)c1COc1ccc(-c2nc3ccc(C(=O)O)cc3n2C2CCC2)cc1 | Toxic | Toxic |  |  |  |  |
| CCn1c(-c2ccc(OCc3c(-c4c(Cl)cccc4Cl)noc3C(C)C)cc2)nc2ccc(C(=O)O)cc21 | Toxic | Toxic |  |  |  |  |
| CC(C)c1onc(-c2c(Cl)cccc2Cl)c1COc1ccc(-c2nc3ccc(C(=O)O)cc3n2-c2ccc(F)cc2)cc1 | Toxic | Toxic |  |  |  |  |
| CC(C)c1onc(-c2c(Cl)cccc2Cl)c1COc1ccc(-c2nc3ccc(C(=O)O)cc3n2C2CCCCC2)cc1 | Toxic | Toxic |  |  |  |  |
| CC(C)c1onc(-c2c(Cl)cccc2Cl)c1COc1ccc(-c2nc3ccc(C(=O)O)cc3n2C)c(Cl)c1 | Toxic | Toxic |  |  |  |  |
